These results are taken from ChEMBL document CHEMBL1212828, “Synthesis and biological evaluation of novel pyrazole compounds” (Bioorg Med Chem, 2010).

By IC50 is commonly meant the concentration that gives 50% inhibition. As usually defined, the inhibition is the share of the control response that was lost under treatment. A lower inhibition goes with little suppression. What is called EC50 is the concentration that produces a half-maximal response. What is called inhibition in vivo is the drop in the measured response relative to a control, in per cent. A word on the ED50: it is the dose at which the effect has come halfway, by size or by number of responders.

The source made the active and inactive calls. The rule behind the calls is not given here. Bounds are passed on as bounds.

The test system of data set [1] is Rattus norvegicus. Briefly: Toxicity in Wistar albino rat assessed as ulcerogenic activity at 300 mg/kg, po qd for 3 days. Format: organism-based. Also on record: dose 300 mg/kg, route oral. The conditions noted are these: in vivo, 72 h. The gist of the method:
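Rats in groups of five, fasted 12 h with water ad libitum; oral dosing in two equal portions at 0 and 12 h for three days, 300 mg/kg per day; control given 1% gum acacia. Killed 6 h after last dose; stomach opened along greater curvature, saline-washed, inspected under 3× lens for hyperemia, hemorrhage, erosion or ulcer.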

Data set [2] relates to THP-1. Briefly: Neuroprotective activity against LPS and IFN-gamma-stimulated neurotoxin production in human THP1 cell assessed as inhibition of THP1 cell secretion-induced toxicity to human SH-SY5Y cells after 72 hrs by MTT assay. Type of data set: functional, cell-based. Conditions: THP-1, 72 h. The procedure, abridged:
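THP-1 cells pretreated 15 min with compound, then stimulated with LPS (0.5 µg/mL) plus IFN-γ (150 U/mL) for 24 h. Cell-free supernatant transferred to SH-SY5Y cells plated 24 h earlier (2 × 10^5 cells/mL). After 72 h, SH-SY5Y viability read by MTT (0.5 mg/mL, 1 h, 37 °C, OD570) or by LDH release (OD490, relative to Triton X-100 lysis). IC50 estimated.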
(Formazan colour is commonly taken as a measure of viable cells.)

Data set [3] deals with SH-SY5Y. Put plainly: Neuroprotective activity in human SH-SY5Y cells. Format: functional, cell-based. The procedure, abridged: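 SH-SY5Y cells seeded at 2 × 10^5/mL in DMEM-F12 with 5% FBS; after 24 h medium replaced by supernatant of THP-1 cells stimulated 24 h with LPS + IFN-γ, or by medium containing 250 µM H2O2, with compound added at transfer. Cell death measured by LDH assay 72 h later; five independent experiments; randomized block ANOVA.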

The target in data set [4] is T1, Prostaglandin G/H synthase 1 (Ovis aries) (UniProt P05979).
T1 sequence (whole entry): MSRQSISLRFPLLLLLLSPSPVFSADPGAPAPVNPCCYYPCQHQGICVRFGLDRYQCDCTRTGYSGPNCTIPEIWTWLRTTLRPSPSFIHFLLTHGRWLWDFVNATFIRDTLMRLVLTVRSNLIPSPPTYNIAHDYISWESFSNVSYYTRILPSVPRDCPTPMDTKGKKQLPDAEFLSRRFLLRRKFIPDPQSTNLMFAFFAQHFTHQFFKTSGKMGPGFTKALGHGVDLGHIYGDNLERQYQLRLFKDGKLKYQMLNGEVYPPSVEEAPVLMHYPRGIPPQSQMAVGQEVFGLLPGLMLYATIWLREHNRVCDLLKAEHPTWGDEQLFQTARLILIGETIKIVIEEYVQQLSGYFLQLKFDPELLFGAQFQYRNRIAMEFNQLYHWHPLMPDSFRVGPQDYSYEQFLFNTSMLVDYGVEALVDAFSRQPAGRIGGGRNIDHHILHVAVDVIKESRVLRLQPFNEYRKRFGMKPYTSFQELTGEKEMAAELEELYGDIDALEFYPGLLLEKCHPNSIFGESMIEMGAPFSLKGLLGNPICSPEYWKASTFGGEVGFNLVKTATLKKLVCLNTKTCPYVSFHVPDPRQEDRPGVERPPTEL
Put plainly: Inhibition of ovine COX1 at 100 uM. The procedure, abridged:
(§1)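 Screening kit with ovine COX-1 and human recombinant COX-2, run per manufacturer's protocol; percent inhibition of prostaglandin production measured for each isoform.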

Data set [5] has as its system THP-1. Briefly: Cytotoxicity against human THP1 cells assessed as reduction in cell viability. Format: cell-based. The gist of the method:
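THP-1 cells in DMEM-F12 with 5% FBS, 24-well plates, pretreated 15 min with compound or DMSO vehicle, then stimulated with LPS 0.5 µg/mL plus IFN-γ 150 U/mL for 24 h. Death read as supernatant LDH (iodonitrotetrazolium formazan, 490 nm, fraction of Triton X-100 lysate); survival by MTT; MCP-1 by ELISA. Concentration effects by randomized block ANOVA; 8–11 independent experiments.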

Data set [6] concerns THP-1. Put plainly: Antiinflammatory activity in human THP1 cells assessed as reduction in LPS and IFN-gamma-induced MCP level after 24 hrs. Type of data set: functional, cell-based. Conditions: Homo sapiens, THP-1, 24 h; read-out: IC50. The procedure, abridged: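 THP-1 cells (5 × 10^5 cells/mL, DMEM-F12 with 5% FBS) pretreated 15 min with compound or DMSO vehicle, then stimulated with 0.5 µg/mL LPS plus 150 U/mL IFN-γ. After 24 h, MCP-1 in cell-free medium measured by ELISA. IC50 estimated from concentration–response; randomized block ANOVA.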

Data set [7] deals with T2, Prostaglandin G/H synthase 2 (Homo sapiens) (UniProt P35354).
T2 sequence (whole entry): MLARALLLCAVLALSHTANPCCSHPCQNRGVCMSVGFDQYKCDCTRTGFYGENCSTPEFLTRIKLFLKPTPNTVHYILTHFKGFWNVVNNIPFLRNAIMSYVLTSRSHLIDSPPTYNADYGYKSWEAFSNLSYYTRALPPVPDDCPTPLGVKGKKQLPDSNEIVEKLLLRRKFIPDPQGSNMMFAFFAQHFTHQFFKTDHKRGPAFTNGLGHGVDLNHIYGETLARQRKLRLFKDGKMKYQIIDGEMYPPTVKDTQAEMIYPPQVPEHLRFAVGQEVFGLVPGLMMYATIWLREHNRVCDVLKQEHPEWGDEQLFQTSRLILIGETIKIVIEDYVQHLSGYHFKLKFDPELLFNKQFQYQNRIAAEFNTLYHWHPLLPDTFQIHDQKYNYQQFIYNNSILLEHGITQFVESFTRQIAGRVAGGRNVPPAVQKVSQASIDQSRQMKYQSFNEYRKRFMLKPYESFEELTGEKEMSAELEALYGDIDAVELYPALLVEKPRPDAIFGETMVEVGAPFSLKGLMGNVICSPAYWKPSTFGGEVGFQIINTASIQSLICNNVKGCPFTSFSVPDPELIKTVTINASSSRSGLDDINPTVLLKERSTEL
Put plainly: Inhibition of human COX2 at 100 uM. The procedure, abridged:
as §1

Data set [8] deals with SH-SY5Y (Homo sapiens). Put plainly: Neuroprotective activity against LPS and IFN-gamma-induced human THP1 cell supernatant-induced death of human SH-SY5Y cells after 72 hrs by MTT assay. The conditions noted are these: THP-1.
In data set [9] the test system is Rattus norvegicus. Briefly: Antiinflammatory activity in Wistar albino rat assessed as inhibition of formalin-induced paw edema at 20 mg/kg, po administered 1 hr prior to formalin challenge measured after 2 hrs relative to control. Type of data set: functional. The gist of the method:
(§2)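 Male Wistar rats, 180–200 g, groups of five; single oral dose 1 h before 2% formalin (0.1 mL) into subplantar left hind paw under light ether anaesthesia. Paw volume read by water plethysmometer at baseline and 1, 2, 3, 4 h; % inhibition = control (Vt−Vo) minus treated (Vt−Vo), over control, ×100. Means ± SEM; ANOVA with Student–Newman–Keuls.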

Data set [10] has as its system Rattus norvegicus. Put plainly: Antiinflammatory activity in Wistar albino rat assessed as inhibition of formalin-induced paw edema at 20 mg/kg, po administered 1 hr prior to formalin challenge measured after 1 hr relative to control. Format: functional. The procedure, abridged: as §2
Data set [11] relates to Rattus norvegicus. Briefly: Antiinflammatory activity in Wistar albino rat sub-acute inflammatory model assessed as inhibition of formalin-induced paw edema at 20 mg/kg, po administered 1 hr prior to formalin challenge measured on day 8 relative to control. Type of data set: functional. The procedure, abridged: (§3)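 Male Wistar rats, 180–200 g, five per group, dosed orally 20 mg/kg daily for 7 consecutive days. Formalin (2%, 0.1 mL) injected subplantar into left hind paw under light ether 1 h after dosing, repeated on day 3. Paw volume measured plethysmographically on days 1 and 8; inhibition expressed relative to untreated controls.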

Data set [12] concerns Rattus norvegicus. Put plainly: Antiinflammatory activity in Wistar albino rat assessed as inhibition of formalin-induced paw edema at 20 mg/kg, po administered 1 hr prior to formalin challenge measured after 3 hrs relative to control. Format: functional. The gist of the method: as §2
For data set [13], the system named is Rattus norvegicus. Put plainly: Antiinflammatory activity in Wistar albino rat sub-acute inflammatory model assessed as inhibition of formalin-induced paw edema at 20 mg/kg, po administered 1 hr prior to formalin challenge measured on day 1 relative to control. Type of data set: functional. The gist of the method:
as §3

Data set [14] relates to Rattus norvegicus. Put plainly: Antiinflammatory activity in po dosed Wistar albino rat assessed as inhibition of formalin-induced paw edema after 3 hrs relative to control. Type of data set: functional.
Data set [15] relates to Rattus norvegicus. Briefly: Antiinflammatory activity in Wistar albino rat assessed as inhibition of formalin-induced paw edema at 20 mg/kg, po administered 1 hr prior to formalin challenge measured after 4 hrs relative to control. Format: functional. The procedure, abridged: as §2
Data set [16] deals with Rattus norvegicus. Briefly: Antiinflammatory activity in Wistar albino rat assessed as inhibition of turpentine oil-induced granuloma at 20 mg/kg, po qd for 7 days post turpentine oil challenge measured on day 8. Type of data set: functional. The procedure, abridged:
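In ether-anaesthetized male Wistar rats (five per group) a dorsal subcutaneous pouch is formed with 2 mL air, then 0.5 mL turpentine oil is injected. Oral dosing at 20 mg/kg starts 1 h before turpentine and continues 7 days. On day 8 the exudate is drawn by syringe and its volume recorded; % inhibition = (Vcontrol − Vtreated)/Vcontrol × 100.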

Data set [17] in a line: Acute toxicity in Wistar albino rat after 24 hrs. Format: organism-based. Conditions: in vivo, read-out: ALD50. The procedure, abridged: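 Male Wistar albino rats (180–200 g), fasted 24 h, groups of five; compound given orally in graded doses of 0.1–3.0 g/kg. Mortality recorded at each dose after 24 h to estimate approximate acute lethal dose (ALD50).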

Turning to `COc1ccc2c(c1)c(CC(=O)O)c(C)n2C(=O)c1ccc(Cl)cc1` [INDOMETHACIN], the Activity in data set [1] is listed as 100%.
As to `COC(=O)c1nc2c(cnn2-c2ccccc2)c(=O)[nH]1`, the IC50 in [2] worked out at 20 µM; in [6], 100 µM. For the same molecule, in [3], the result was inactive. Moreover, the inhibition in data set [4] amounted to 16.4%; in data set [7], 14.2%. The EC50 in data set [5] was 40 µM. The result in [8] was Active.
`C[C@@H](NC(=O)C(=O)Nc1c(C#N)cnn1-c1ccccc1)c1ccccc1`: the inhibition in vivo at 20 mg/kg in [9] amounted to 36%; in data set [10] it was 56%; in data set [11], 33%; in [12], 44%; in [13], 39%; in [15], 50%. For the same molecule, the inhibition in vivo at 20 mg/kg in data set [16] stood at 39%. For the same molecule, in [1], the Activity came to 0%. The ED50 in data set [14] was found to be 18.9 mg/kg. Also, the LD50 at 24 h in data set [17] is over 300 mg/kg.
Take `C[C@H](NC(=O)C(=O)Nc1c(C#N)cnn1-c1ccccc1)c1ccccc1`: the inhibition in vivo at 20 mg/kg in [9] was 32%; in [10], 37%; in data set [11], 35%; in data set [12], 38%; in [13] it was 41%; in data set [15], 39%. Besides, the inhibition in vivo at 20 mg/kg in [16] turned out to be 49%. In data set [1], the Activity is given as 0%. Also, in [14], the ED50 was found to be 22.4 mg/kg. Further, in data set [17], the LD50 at 24 h is over 300 mg/kg.
On to `N#Cc1cnn(-c2ccccc2)c1NC(=O)C(=O)NC1CCCCC1`, for which the figures for the IC50 in [2] and in data set [6] were 250 µM and over 500 µM, respectively. Moreover, the EC50 in data set [5] worked out at 80 µM.
For `N#Cc1cnn(-c2ccccc2)c1NC(=O)C(=O)NCCCN1CCOCC1`, the figures for the IC50 in data set [2] and in data set [6] were 100 µM and over 500 µM, respectively. In addition, in data set [5], the EC50 was over 500 µM.
Turning to `N#Cc1cnn(-c2ccccc2)c1NC(=O)C(=O)NCCc1ccccc1`, the EC50 in [5] amounted to 10 µM.
As for `Cc1ccc(-c2cc(C(F)(F)F)nn2-c2ccc(S(N)(=O)=O)cc2)cc1` [CELECOXIB], the figures for the IC50 in data set [2] and in data set [6] were 5 µM and 70 µM, respectively. In addition, the inhibition in vivo at 20 mg/kg in data set [9] was determined as 41%; in data set [10], 38%; in data set [11], 41%; in [12], 56%; in [13], 37%; in data set [15], 47%. Moreover, in data set [16], the inhibition in vivo at 20 mg/kg turned out to be 46%. For the same molecule, the Activity in data set [1] came out at 0%. For the same molecule, the ED50 in data set [14] came out at 15.7 mg/kg.
